Series [1] deals with Salmonella typhimurium. Briefly: Genotoxicity in Salmonella typhimurium TA102 at 3 ug/plate assessed as number of revertants per plate (reference value: 301 +/- 5.2 no unit). It counts as toxicity, organism-based. The following applies: salmonella enterica subsp. enterica serovar typhimurium.
For series [2], the system named is L929. Briefly: Antiinflammatory activity against mouse L929 cells assessed as inhibition of LPS-induced TNFalpha production at 125 uM after 48 hrs. It counts as functional. The following applies: L929, 48 h. The method, boiled down:
(§1)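 Mouse L929 fibroblasts were stimulated with lipopolysaccharide and exposed to compounds at 15.62 µM and 125 µM. TNFα was quantified in culture supernatants in pg/mL and expressed as percent decrease versus stimulated cells. Thalidomide served as the reference control.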

Series [3] can be described thus: Cytotoxicity against mouse L929 cells assessed as cell viability up to 150 uM. The note with it: read-out: Activity. It counts as cell-based.
Another series concerns Mus musculus. Briefly: Antinociceptive effect in mouse assessed as inhibition of acetic acid-induced abdominal constriction at 100 uM/kg, po. It counts as functional, Abdomen.
The test system of series [4] is L929. Briefly: Antiinflammatory activity against mouse L929 cells assessed as inhibition of LPS-induced TNFalpha production at 15.625 uM after 48 hrs. It counts as functional. The note with it: L929, 48 h. The method, boiled down: as §1
For series [5], the system named is L929. Kind of series: Antiinflammatory activity against mouse L929 cells assessed as inhibition of LPS-induced TNFalpha production after 48 hrs. It counts as functional, cell-based. The method, boiled down:
as §1

Series [6] has as its system Salmonella typhimurium. Briefly: Genotoxicity in Salmonella typhimurium TA100 at 1.25 ug/plate assessed as number of revertants per plate in presence of S9 liver extract (reference value: 128.9 +/- 7.3 no unit). It counts as toxicity, organism-based, Liver S9 fraction. The following applies: salmonella enterica subsp. enterica serovar typhimurium.
For series [7], the system named is Salmonella typhimurium. Briefly: Genotoxicity in Salmonella typhimurium TA102 assessed as mutagenic index at 8 umol/plate. It counts as toxicity, organism-based. The following applies: salmonella enterica subsp. enterica serovar typhimurium.
The test system of series [8] is Salmonella typhimurium. Kind of series: Genotoxicity in Salmonella typhimurium TA102 assessed as mutagenic index at 16 umol/plate in presence of S9 liver extract. It counts as toxicity, organism-based, Liver S9 fraction. The note with it: salmonella enterica subsp. enterica serovar typhimurium.
The subject of series [9] is Salmonella typhimurium. Briefly: Genotoxicity in Salmonella typhimurium TA102 assessed as mutagenic index at 32 umol/plate in presence of S9 liver extract. It counts as toxicity, organism-based, Liver S9 fraction. The note with it: salmonella enterica subsp. enterica serovar typhimurium.
Series [10] has as its system Salmonella typhimurium. Kind of series: Genotoxicity in Salmonella typhimurium TA100 assessed as mutagenic index at 4 umol/plate. It counts as toxicity, organism-based. The note with it: salmonella enterica subsp. enterica serovar typhimurium.
Series [11] relates to Salmonella typhimurium. Kind of series: Genotoxicity in Salmonella typhimurium TA100 assessed as mutagenic index at 32 umol/plate. It counts as toxicity, organism-based. The note with it: salmonella enterica subsp. enterica serovar typhimurium.
The subject of series [12] is Salmonella typhimurium. Kind of series: Genotoxicity in Salmonella typhimurium TA100 assessed as mutagenic index at 16 umol/plate. It counts as toxicity, organism-based. The following applies: salmonella enterica subsp. enterica serovar typhimurium.
Series [13] relates to Salmonella typhimurium. Kind of series: Genotoxicity in Salmonella typhimurium TA102 assessed as mutagenic index at 8 umol/plate in presence of S9 liver extract. The following applies: salmonella enterica subsp. enterica serovar typhimurium. It counts as toxicity, organism-based, Liver S9 fraction.
The test system of series [14] is Salmonella typhimurium. Briefly: Genotoxicity in Salmonella typhimurium TA102 assessed as mutagenic index at 2 umol/plate in presence of S9 liver extract. It counts as toxicity, organism-based, Liver S9 fraction. The following applies: salmonella enterica subsp. enterica serovar typhimurium.
The subject of series [15] is Salmonella typhimurium. Kind of series: Genotoxicity in Salmonella typhimurium TA100 assessed as mutagenic index at 32 umol/plate in presence of S9 liver extract. It counts as toxicity, organism-based, Liver S9 fraction. The following applies: salmonella enterica subsp. enterica serovar typhimurium.
In series [16] the test system is Salmonella typhimurium. Kind of series: Genotoxicity in Salmonella typhimurium TA100 assessed as mutagenic index at 8 umol/plate in presence of S9 liver extract. It counts as toxicity, organism-based, Liver S9 fraction. The note with it: salmonella enterica subsp. enterica serovar typhimurium.
Series [17] deals with Salmonella typhimurium. Briefly: Genotoxicity in Salmonella typhimurium TA102 assessed as mutagenic index at 32 umol/plate. It counts as toxicity, organism-based. The following applies: salmonella enterica subsp. enterica serovar typhimurium.
Series [18] relates to Salmonella typhimurium. Kind of series: Genotoxicity in Salmonella typhimurium TA100 assessed as mutagenic index at 16 umol/plate in presence of S9 liver extract. It counts as toxicity, organism-based, Liver S9 fraction. The following applies: salmonella enterica subsp. enterica serovar typhimurium.
For series [19], the system named is Salmonella typhimurium. Briefly: Genotoxicity in Salmonella typhimurium TA102 assessed as mutagenic index at 4 umol/plate in presence of S9 liver extract. It counts as toxicity, organism-based, Liver S9 fraction. The note with it: salmonella enterica subsp. enterica serovar typhimurium.
For series [20], the system named is Salmonella typhimurium. Briefly: Genotoxicity in Salmonella typhimurium TA100 assessed as mutagenic index at 2 umol/plate. It counts as toxicity, organism-based. The following applies: salmonella enterica subsp. enterica serovar typhimurium.
Series [21] concerns Salmonella typhimurium. Kind of series: Genotoxicity in Salmonella typhimurium TA102 assessed as mutagenic index at 2 umol/plate. It counts as toxicity, organism-based. The note with it: salmonella enterica subsp. enterica serovar typhimurium.
Series [22] deals with Salmonella typhimurium. Kind of series: Genotoxicity in Salmonella typhimurium TA100 assessed as mutagenic index at 4 umol/plate in presence of S9 liver extract. It counts as toxicity, organism-based, Liver S9 fraction. The following applies: salmonella enterica subsp. enterica serovar typhimurium.
Series [23] has as its system Salmonella typhimurium. Kind of series: Genotoxicity in Salmonella typhimurium TA102 assessed as mutagenic index at 4 umol/plate. It counts as toxicity, organism-based. The note with it: salmonella enterica subsp. enterica serovar typhimurium.
The test system of series [24] is Salmonella typhimurium. Kind of series: Genotoxicity in Salmonella typhimurium TA100 assessed as mutagenic index at 2 umol/plate in presence of S9 liver extract. It counts as toxicity, organism-based, Liver S9 fraction. The note with it: salmonella enterica subsp. enterica serovar typhimurium.
In series [25] the test system is Salmonella typhimurium. Kind of series: Genotoxicity in Salmonella typhimurium TA100 assessed as mutagenic index at 8 umol/plate. It counts as toxicity, organism-based. The note with it: salmonella enterica subsp. enterica serovar typhimurium.
Series [26] relates to Salmonella typhimurium. Kind of series: Genotoxicity in Salmonella typhimurium TA102 assessed as mutagenic index at 16 umol/plate. It counts as toxicity, organism-based. The note with it: salmonella enterica subsp. enterica serovar typhimurium.
The next series concerns Mycobacterium leprae. Kind of series: Antimycobacterial activity against Mycobacterium leprae inoculated in mouse model assessed as mean number of bacilli at 200 mg/kg, po 5 days/week for 4 weeks (reference value: 3.56 x 10^6 cells). It counts as functional.

13 compounds from ChEMBL document CHEMBL3352176, “Synthesis and evaluation of novel dapsone-thalidomide hybrids for the treatment of type 2 leprosy reactions” (Bioorg Med Chem Lett, 2014) can be followed below.

In the case of `COc1cccc2c1C(=O)c1c(O)c3c(c(O)c1C2=O)C[C@@](O)(C(C)=O)C[C@@H]3O[C@H]1C[C@H](N)[C@H](O)[C@H](C)O1` [DAUNORUBICIN], in the series with Salmonella typhimurium [1], the Activity was 902.

For orientation: inhibition means the percentage by which the read-out fell short of the control. For `O=C1c2ccccc2C(=O)N1c1ccc(S(=O)(=O)Nc2ncccn2)cc1`, in the series with L929 [2], the inhibition at 125 µM is 79.3%. Further, the viability in series [3] is greater than 90%. Also, in the series on Mus musculus, the “inhibition (INH)” value came out at 39.1%. Besides, in the series on L929 [4], the inhibition at 15.625 µM is 33.7%. For the same compound, in the series with L929 [5], the inhibition entry is “Dose-dependent effect”.

With `N=C(N)NS(=O)(=O)c1ccc(N2C(=O)c3ccccc3C2=O)cc1`, the inhibition at 125 µM in the series on L929 [2] came to 7.24%. Moreover, the viability in series [3] is greater than 90%. In addition, the “inhibition (INH)” value in the series with Mus musculus was determined as 29.63%. Further, the inhibition at 15.625 µM in the series on L929 [4] turned out to be 0%. The inhibition result in the series on L929 [5] is “Dose-dependent effect”.

For the compound `COc1cnc(NS(=O)(=O)c2ccc(N3C(=O)c4ccccc4C3=O)cc2)nc1`, in the series on L929 [2], the inhibition at 125 µM was found to be 80.8%. Moreover, the viability in series [3] is greater than 90%. Further, the “inhibition (INH)” value in the series with Mus musculus was found to be 27.57%. Also, the inhibition at 15.625 µM with L929 [4] was determined as 73.5%. Moreover, the inhibition result in the series with L929 [5] was “Dose-dependent effect”.

Take `Cc1c(N(C)CS(=O)(=O)O)c(=O)n(-c2ccccc2)n1C` [METAMIZOLE]: the “inhibition (INH)” value in the series with Mus musculus is listed as 33.5%.

`Nc1ccc2cc3ccccc3cc2c1` [2-AMINOANTHRACENE]: in the series on Salmonella typhimurium [6], the Activity amounted to 2540.

As to `Cc1cc(NS(=O)(=O)c2ccc(N3C(=O)c4ccccc4C3=O)cc2)no1`, in the series on L929 [2], the inhibition at 125 µM was 34.1%. Further, the viability in series [3] is greater than 90%. For the same compound, the “inhibition (INH)” value in the series on Mus musculus was found to be 17.9%. Moreover, in the series on L929 [4], the inhibition at 15.625 µM turned out to be 16.2%. For the same compound, the inhibition entry in the series on L929 [5] was “Dose-dependent effect”.

For the compound `NS(=O)(=O)c1ccc(N2C(=O)c3ccccc3C2=O)cc1`, the inhibition at 125 µM in the series on L929 [2] stood at 70.7%. Further, the viability in series [3] is greater than 90%. Also, the “inhibition (INH)” value with Mus musculus came to 26.75%. Besides, the inhibition at 15.625 µM with L929 [4] was 53%. Also, the inhibition result in the series on L929 [5] is “Dose-dependent effect”.

`Cc1cc(C)nc(NS(=O)(=O)c2ccc(N3C(=O)c4ccccc4C3=O)cc2)n1`: the inhibition at 125 µM with L929 [2] turned out to be 81.3%. In addition, the viability in [3] was greater than 90%. The “inhibition (INH)” value in the series with Mus musculus was 27.37%. For the same compound, in the series with L929 [4], the inhibition at 15.625 µM came out at 53.9%. Further, the inhibition result with L929 [5] is “Dose-dependent effect”.

For `Cc1ccnc(NS(=O)(=O)c2ccc(N3C(=O)c4ccccc4C3=O)cc2)n1`, the Activity in the series on Salmonella typhimurium [7] is 1.26; with Salmonella typhimurium [8], 1.31; in the series on Salmonella typhimurium [9], 1.38; in the series with Salmonella typhimurium [10], 1.19; with Salmonella typhimurium [11], 1.59; in the series on Salmonella typhimurium [12], 1.61. Besides, the Activity in the series on Salmonella typhimurium [13] was found to be 1.24; in the series on Salmonella typhimurium [14], 1.07; in the series on Salmonella typhimurium [15], 1.59; in the series with Salmonella typhimurium [16], 1.33; with Salmonella typhimurium [17], 1.4; in the series on Salmonella typhimurium [18] it was 1.64. Further, the Activity in the series with Salmonella typhimurium [19] came out at 1.17; in the series with Salmonella typhimurium [20] it was 1.07; in the series with Salmonella typhimurium [21], 1.08; in the series on Salmonella typhimurium [22] it was 1.21; in the series with Salmonella typhimurium [23] it was 1.22; in the series with Salmonella typhimurium [24] it was 1.08. The Activity with Salmonella typhimurium [25] was 1.33; in the series with Salmonella typhimurium [26] it was 1.36; in the series with Mycobacterium leprae, 2500000. Further, the inhibition at 125 µM in the series with L929 [2] was 87.8%. Further, the viability in series [3] was greater than 90%. The “inhibition (INH)” value in the series on Mus musculus amounted to 34.15%. Further, the inhibition at 15.625 µM with L929 [4] worked out at 86.3%. For the same compound, the inhibition result in the series on L929 [5] was “Dose-dependent effect”.

Turning to `O=C1CCC(N2C(=O)c3ccccc3C2=O)C(=O)N1` (stereo not drawn) [THALIDOMIDE], the inhibition at 125 µM with L929 [2] was 42.8%. In addition, in the series with Mus musculus, the “inhibition (INH)” value came out at 42.2%. Moreover, the inhibition at 15.625 µM with L929 [4] worked out at 35.4%. In addition, the Activity in the series with Mycobacterium leprae is reported as 4600000.

As to `Nc1ccc(NS(=O)(=O)c2ccc(N3C(=O)c4ccccc4C3=O)cc2)cc1`, in the series with L929 [2], the inhibition at 125 µM came to 40.6%. The viability in series [3] is greater than 90%. In addition, the “inhibition (INH)” value in the series on Mus musculus is 35.2%. The inhibition at 15.625 µM in the series on L929 [4] was 28.8%. Besides, the inhibition result in the series on L929 [5] is “Dose-dependent effect”.

With `O=C1c2ccccc2C(=O)N1c1ccc(S(=O)(=O)Nc2ccccn2)cc1`, the inhibition at 125 µM in the series on L929 [2] stood at 66.6%. Also, in [3], the viability is greater than 90%. For the same compound, the “inhibition (INH)” value in the series on Mus musculus was found to be 49.8%. Moreover, the inhibition at 15.625 µM with L929 [4] worked out at 26.5%. Also, the inhibition result in the series on L929 [5] is “Dose-dependent effect”.
